Test results taken from ChEMBL document CHEMBL1135765, “Synthesis of 3' '-substituted TSAO derivatives with anti-HIV-1 and anti-HIV-2 activity through an efficient palladium-catalyzed cross-coupling approach” (J Med Chem, 2002).

Experiments:
[1] = system: Human immunodeficiency virus 2; test: Effective concentration required to inhibit HIV-2 induced cytopathicity in CEM cell culture by 50%.; format: functional, organism-based; conditions: Human immunodeficiency virus 2, CCRF-CEM
Method in brief: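 CEM cells at 4 × 10⁵/mL infected with HIV-1 or HIV-2 at ~100 CCID₅₀ per mL, mixed 1:1 with compound dilutions. Giant cell formation scored microscopically after 4 days. EC₅₀ is the concentration inhibiting virus-induced cytopathicity by 50%.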

[2] = system: Human immunodeficiency virus 2; test: Effective concentration required to inhibit HIV-2 induced cytopathicity in MT-4 cell culture by 50%.; format: functional, organism-based; conditions: Human immunodeficiency virus 2, MT4
Method in brief: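 MT-4 cells at 3 × 10⁵/mL infected with HIV-1 or HIV-2 at ~100 CCID₅₀ per mL, mixed 1:1 with compound dilutions. Cytopathicity read by trypan blue dye exclusion after 5 days. EC₅₀ is the concentration giving 50% protection against the virus-induced loss of cell viability.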

CCRF-CEM = test: Cytostatic concentration required to inhibit CEM cell proliferation by 50%; format: functional; conditions: Homo sapiens
Method in brief: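 CEM cells (4 × 10⁵/mL) exposed to compound dilutions without virus; CC₅₀ is the concentration that inhibits CEM cell proliferation by 50%.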

MT4 = test: Cytotoxic concentration required to inhibit MT-4 cell proliferation by 50%; format: functional; conditions: Homo sapiens
Method in brief: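 Mock-infected MT-4 cells (3 × 10⁵/mL) incubated with compound dilutions; CC₅₀ is the concentration that reduces the number of viable MT-4 cells by 50%.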

[3] = Effective concentration required to inhibit HIV-1 induced cytopathicity in MT-4 cell culture by 50%.; conditions: mt4

Compound	EC50 [1] [µM]	EC50 [2] [µM]	CC50 (CCRF-CEM) [µM]	CC50 (MT4) [µM]	EC50 [3] [µM]
Cc1cn([C@@H]2O[C@H](CO[Si](C)(C)C(C)(C)C)[C@@]3(OS(=O)(=O)C(c4ccccc4)=C3N)[C@H]2O[Si](C)(C)C(C)(C)C)c(=O)[nH]c1=O	> 2	> 50	37	55	
Cc1cn([C@@H]2O[C@H](CO[Si](C)(C)C(C)(C)C)[C@@]3(OS(=O)(=O)C(/C=C/CO)=C3N)[C@H]2O[Si](C)(C)C(C)(C)C)c(=O)n(C)c1=O	5.7	> 10	18	13	
COC(=O)/C=C/C1=C(N)[C@@]2(OS1(=O)=O)[C@@H](CO[Si](C)(C)C(C)(C)C)O[C@@H](n1cc(C)c(=O)n(C)c1=O)[C@@H]2O[Si](C)(C)C(C)(C)C	> 2	> 10	37	55	
Cc1cn([C@@H]2O[C@H](CO[Si](C)(C)C(C)(C)C)[C@@]3(OS(=O)(=O)C(CC(N)=O)=C3NCC(N)=O)[C@H]2O[Si](C)(C)C(C)(C)C)c(=O)n(C)c1=O	> 2	> 2	3.9	3.2	
Cc1cn([C@@H]2O[C@H](CO[Si](C)(C)C(C)(C)C)[C@@]3(OS(=O)(=O)C(Cl)=C3N)[C@H]2O[Si](C)(C)C(C)(C)C)c(=O)[nH]c1=O	> 10	> 10	7	5.4	
COC(=O)/C=C/C1=C(N)[C@@]2(OS1(=O)=O)[C@@H](CO[Si](C)(C)C(C)(C)C)O[C@@H](n1cc(C)c(=O)[nH]c1=O)[C@@H]2O[Si](C)(C)C(C)(C)C	7.3	9.9	39	29	
C=CCC1=C(N)[C@@]2(OS1(=O)=O)[C@@H](CO[Si](C)(C)C(C)(C)C)O[C@@H](n1cc(C)c(=O)n(C)c1=O)[C@@H]2O[Si](C)(C)C(C)(C)C	> 50	> 50	45	82	
C=CCNC1=CS(=O)(=O)O[C@@]12[C@@H](CO[Si](C)(C)C(C)(C)C)O[C@@H](n1cc(C)c(=O)n(C)c1=O)[C@@H]2O[Si](C)(C)C(C)(C)C	> 50	> 50	126	25	
CC#CC1=C(N)[C@@]2(OS1(=O)=O)[C@@H](CO[Si](C)(C)C(C)(C)C)O[C@@H](n1cc(C)c(=O)n(C)c1=O)[C@@H]2O[Si](C)(C)C(C)(C)C	> 2	> 2	5	3.3	
Cc1cn([C@@H]2O[C@H](CO[Si](C)(C)C(C)(C)C)[C@@]3(OS(=O)(=O)C(I)=C3N)[C@H]2O[Si](C)(C)C(C)(C)C)c(=O)n(C)c1=O	> 2	> 10	5.6	3.9	
Cc1cn([C@@H]2O[C@H](CO[Si](C)(C)C(C)(C)C)[C@@]3(OS(=O)(=O)C(I)=C3N)[C@H]2O[Si](C)(C)C(C)(C)C)c(=O)[nH]c1=O	> 2	> 2	4	4.3	
Cc1cn([C@@H]2O[C@H](CO[Si](C)(C)C(C)(C)C)[C@@]3(OS(=O)(=O)C=C3N)[C@H]2O[Si](C)(C)C(C)(C)C)c(=O)n(C)c1=O	> 250	> 250		230	
CCOC(=O)/C=C/C1=C(N)[C@@]2(OS1(=O)=O)[C@@H](CO[Si](C)(C)C(C)(C)C)O[C@@H](n1cc(C)c(=O)[nH]c1=O)[C@@H]2O[Si](C)(C)C(C)(C)C	> 10	> 50	174	40	
Cc1cn([C@@H]2O[C@H](CO[Si](C)(C)C(C)(C)C)[C@@]3(OS(=O)(=O)C(Br)=C3N)[C@H]2O[Si](C)(C)C(C)(C)C)c(=O)[nH]c1=O	> 10	> 10	17	18	
Cc1cn([C@@H]2O[C@H](CO[Si](C)(C)C(C)(C)C)C3(OS(=O)(=O)C=C3N)[C@H]2O[Si](C)(C)C(C)(C)C)c(=O)[nH]c1=O (stereo partly specified)	> 10	> 10		12	0.06
C=CC1=C(N)[C@@]2(OS1(=O)=O)[C@@H](CO)O[C@@H](n1cc(C)c(=O)[nH]c1=O)[C@@H]2O[Si](C)(C)C(C)(C)C	> 50	> 50	76	47	
Cc1cn([C@@H]2O[C@H](CO[Si](C)(C)C(C)(C)C)[C@@]3(OS(=O)(=O)C(c4ccccc4)=C3N)[C@H]2O[Si](C)(C)C(C)(C)C)c(=O)n(C)c1=O		> 50	65	24	
Cc1cn([C@@H]2O[C@H](CO[Si](C)(C)C(C)(C)C)[C@@]3(OS(=O)(=O)C(/C=C/CO)=C3N)[C@H]2O[Si](C)(C)C(C)(C)C)c(=O)[nH]c1=O	1.2	5.4	18	17	
C=CC1=C(N)[C@@]2(OS1(=O)=O)[C@@H](CO[Si](C)(C)C(C)(C)C)O[C@@H](n1cc(C)c(=O)[nH]c1=O)[C@@H]2O[Si](C)(C)C(C)(C)C	4	3.3	36	24	
CC1=C(N)[C@@]2(OS1(=O)=O)[C@@H](CO[Si](C)(C)C(C)(C)C)O[C@@H](n1cc(C)c(=O)n(C)c1=O)[C@@H]2O[Si](C)(C)C(C)(C)C	> 50	> 250	10	> 250	
Cc1cn([C@@H]2O[C@H](CO[Si](C)(C)C(C)(C)C)[C@@]3(OS(=O)(=O)C(c4ccsc4)=C3N)[C@H]2O[Si](C)(C)C(C)(C)C)c(=O)n(C)c1=O	> 2	> 2	33	3.9	
CNC1=C(C)S(=O)(=O)O[C@@]12[C@@H](CO[Si](C)(C)C(C)(C)C)O[C@@H](n1cc(C)c(=O)n(C)c1=O)[C@@H]2O[Si](C)(C)C(C)(C)C	> 250	> 250	234	> 250	
